CRFBP-R2 agonist: CRF-BP/CRF-R2 complex agonism; 350,000 tested, 0.46% active; HEK293 CRF-R2/CRF-BP, calcium dye fluorescence (FLIPR); percent of saturating CRF peptide response; activation, % at 13.2 µM;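 active = activation of at least 50%, plus an integration ratio under a set limit after plate pattern correction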;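 also: plate controls were neutral control wells without compound for no effect and CRF at EC100 for full effect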
CRFR2-BP antag: CRF-BP/CRF-R2 complex antagonism; HEK293 CRF-R2/CRF-BP, CRF-induced calcium fluorescence; inhibition, % at 11.8 µM; 350,000 tested, 0.59% active;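 active = inhibition of the ligand-induced calcium signal above about 50% at the single tested concentration, limit read from the data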
ANO1 activ: activates or potentiates the mouse TMEM16A chloride channel | Q8BHY3 | HEK293 TMEM16A/YFP-H148Q/I152L, iodide quench fluorescence; hits give low values | B-score at 10 µM | 340,000 tested, 0.3% active | AID 623877;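 active = fluorescence-ratio B-score plate-corrected deviation score at least 3 library SD below zero, with starting fluorescence score within 5 deviations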;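 also: channel opened by trigger with iodide after compound preincubation; score built on the fluorescence ratio of max minus min over baseline; more negative score means more quench and so TMEM16A activation or potentiation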
Target sequence (Q8BHY3 whole entry, looked up): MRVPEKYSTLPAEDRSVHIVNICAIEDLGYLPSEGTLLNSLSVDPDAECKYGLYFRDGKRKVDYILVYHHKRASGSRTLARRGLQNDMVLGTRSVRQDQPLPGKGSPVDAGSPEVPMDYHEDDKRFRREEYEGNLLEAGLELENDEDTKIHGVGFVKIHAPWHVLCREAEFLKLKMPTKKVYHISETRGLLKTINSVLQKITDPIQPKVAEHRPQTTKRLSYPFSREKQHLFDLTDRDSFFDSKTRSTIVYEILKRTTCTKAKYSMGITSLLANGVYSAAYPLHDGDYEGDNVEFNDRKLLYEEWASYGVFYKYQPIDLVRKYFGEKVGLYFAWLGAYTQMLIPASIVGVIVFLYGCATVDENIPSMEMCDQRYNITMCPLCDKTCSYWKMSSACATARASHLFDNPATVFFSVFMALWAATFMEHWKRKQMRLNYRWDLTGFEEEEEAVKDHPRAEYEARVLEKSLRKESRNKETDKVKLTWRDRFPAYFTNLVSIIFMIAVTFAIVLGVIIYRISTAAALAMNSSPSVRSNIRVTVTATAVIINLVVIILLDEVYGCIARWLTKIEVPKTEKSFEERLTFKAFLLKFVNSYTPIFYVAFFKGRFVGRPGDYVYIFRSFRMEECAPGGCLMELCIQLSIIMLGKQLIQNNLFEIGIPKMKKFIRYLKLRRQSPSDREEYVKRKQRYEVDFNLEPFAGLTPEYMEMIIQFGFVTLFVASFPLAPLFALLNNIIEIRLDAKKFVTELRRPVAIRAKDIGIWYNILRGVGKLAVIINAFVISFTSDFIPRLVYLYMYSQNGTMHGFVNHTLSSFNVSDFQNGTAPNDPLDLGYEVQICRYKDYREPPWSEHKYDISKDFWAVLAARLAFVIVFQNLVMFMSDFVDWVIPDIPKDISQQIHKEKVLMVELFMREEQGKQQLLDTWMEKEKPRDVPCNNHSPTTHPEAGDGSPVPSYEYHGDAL
ANO1 block: inhibitors of mouse TMEM16A calcium-activated chloride channel; Q8BHY3; HEK293 TMEM16A/YFP iodide influx fluorescence, ionomycin; normalized B-score (activity score, 25-100; higher = stronger inhibition) at 10 µM; 310,000 tested, 1.2% active; AID 588511;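 active = ratio plate-corrected score three or more library SD toward inhibition, starting fluorescence score within five deviations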;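 also: score derived from kinetic fluorescence span divided by baseline fluorescence per well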
TAAR1 ag: human TAAR1 agonism | Q96RJ0 | CHO RD-HGA16 TAAR1, Fluo-8 calcium fluorescence; vehicle wells 0%, saturating PEA agonist 100% | activation, % at 3 µM | 360,000 tested, 0.99% active | AID 624467;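 active = activation above the mean activation of all test compounds in the run plus 3 SD, cut at about 38% in these data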
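Benchmarks: low control DMSO, high control PEA (EC100); System: CHO RD-HGA16 cells carrying human TAAR1 plus Gα16; Detection: Fluo-8 fluorescence, 5 s baseline then 140 s kinetic read; Schedule: 17-24 h plating, Fluo-8 75 min 37 °C, 30 min RT; Read-out basis: % activation from peak over basal fluorescence ratio, DMSO-to-PEA scaled.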
TAAR1 antag: antagonists of human TAAR1. Q96RJ0. CHO RD-HGA16 TAAR1, Fluo-8 calcium fluorescence, antagonist. inhibition, % at 3 µM. 360,000 tested, 1.5% active;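 active = inhibition above a per-plate cutoff, the mean inhibition of test compounds on that plate plus 3 SD, cut at about 49% in these data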;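 also: 0% = DMSO plus EC80 beta-PEA response and 100% = DMSO alone without agonist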
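System: RD-HGA16 CHO cells with stable hTAAR1 and Gα16 | Probe or stimulus: EC80 β-phenethylamine stimulus | Dosing: 3 µM, single point | Times: Dye loading 75 min at 37 °C, then 30 min room temperature | Measured by: Fluo-8 calcium-sensitive fluorescence | Read-out basis: % inhibition of agonist calcium response | Replicates: n of 1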
* hit, by the source's call. Hits are enriched below; roughly 3.9% of the tested compounds scored in any of these assays.

For COc1cccc(CNC(=O)c2ccc(S(=O)(=O)N3CCCCC3)cc2)c1 the results were CRFBP-R2 agonist 0, CRFR2-BP antag 3, TAAR1 ag 9 and TAAR1 antag 51*.
For O=C(N/N=C/c1cn(Cc2ccccc2)c2ccccc12)c1cc(O)cc(O)c1 the results were CRFBP-R2 agonist 0, CRFR2-BP antag -7, ANO1 activ inactive, ANO1 block inactive, TAAR1 ag 0 and TAAR1 antag -14.
`CCN1CCc2c(sc(NC(=O)c3ccc(S(=O)(=O)N(C)c4ccccc4)cc3)c2C(=O)NC)C1` gave CRFBP-R2 agonist 162*, CRFR2-BP antag -146, ANO1 activ inactive and ANO1 block inactive.
For CCN(CC(=O)Nc1ccc(OC)cc1)C(=O)c1ccc2c(c1)NC(=O)CS2 the results were CRFBP-R2 agonist 2, CRFR2-BP antag 7, ANO1 activ inactive, TAAR1 ag 0 and TAAR1 antag -3.
Screening CN1CCCC(C)(C(=O)Nc2ccc3scnc3c2)C1 (configuration not stated) returned TAAR1 ag 0 and TAAR1 antag -11.
For O=C(c1cc2cc(Cl)ccc2[nH]1)N1CCN(C(=O)c2ccco2)CC1 the results were CRFBP-R2 agonist -1, CRFR2-BP antag -7, ANO1 activ inactive, ANO1 block inactive, TAAR1 ag 3 and TAAR1 antag 3.
`CSc1ccc(S(=O)(=O)NCC(=O)OCC(=O)N(Cc2ccccc2)C(C)C)cc1[N+](=O)[O-]` gave CRFBP-R2 agonist 1, CRFR2-BP antag 56*, ANO1 activ inactive, ANO1 block inactive, TAAR1 ag 14 and TAAR1 antag 34.
`Cc1ccc(S(=O)(=O)Oc2ccc(C(c3c(C)[nH][nH]c3=O)c3c(C)[nH][nH]c3=O)cc2)cc1` gave CRFBP-R2 agonist 126*, CRFR2-BP antag -160, ANO1 activ inactive and ANO1 block inactive.
`CCOC(=O)[C@H]1[C@H]2COc3ccc(Cl)cc3[C@@H]2N2C(=O)c3ccc(F)cc3NC(=O)[C@@]12C` gave CRFBP-R2 agonist -2, CRFR2-BP antag -2, ANO1 activ -13*, ANO1 block inactive, TAAR1 ag 10 and TAAR1 antag -2.
For Cc1cccc(OCC(=O)Nc2ccc3c(c2)nc2n3CCOC2)c1 the results were CRFBP-R2 agonist -2, CRFR2-BP antag 9, ANO1 activ inactive, ANO1 block inactive, TAAR1 ag 1 and TAAR1 antag -12.
`CCOc1ccc(NC(=O)CN(C)C(=O)CC(NC(=O)c2ccccc2)c2ccccc2)cc1OCC` (configuration not stated) gave CRFBP-R2 agonist 23, CRFR2-BP antag -27, ANO1 activ -4.9*, ANO1 block inactive, TAAR1 ag 2 and TAAR1 antag -8.
Screening COc1ccc(COc2cc(-c3cccc(OC)c3)nc3ccc(NC(C)=O)cc23)cc1 returned CRFBP-R2 agonist 2, CRFR2-BP antag -7, ANO1 activ inactive, ANO1 block inactive, TAAR1 ag 5 and TAAR1 antag 59*.
Screening CC(NC(=O)CNC(=O)C1CCCCC1)c1ccc(S(N)(=O)=O)cc1 (configuration not stated) returned CRFBP-R2 agonist 2, CRFR2-BP antag -1, ANO1 activ inactive, ANO1 block inactive, TAAR1 ag -3 and TAAR1 antag 3.
CCCCN(CCCC)S(=O)(=O)c1ccc(NC(=O)c2cccs2)cc1 was read as CRFBP-R2 agonist 4, CRFR2-BP antag -1, ANO1 activ inactive, ANO1 block 100*, TAAR1 ag 16 and TAAR1 antag 23.
For C#CCOCCOCCOCCNc1nc(N2CCN(C(=O)CCCCCCCCCCNC(=O)Cn3cc(C[C@@H](C)O)nn3)CC2)nc(N2CCN(C(=O)CCCCCCCCCCNC(=O)[C@H](CO)n3cc(CCCSC)nn3)CC2)n1 the results were CRFBP-R2 agonist 4, CRFR2-BP antag 1, ANO1 activ inactive, ANO1 block inactive, TAAR1 ag 3 and TAAR1 antag 49*.
For O=[n+]1c2c(n([O-])c3cc(F)c(N4CCCC4)cc31)CCCC2 the results were CRFBP-R2 agonist 55*, CRFR2-BP antag -20, ANO1 activ inactive, ANO1 block inactive, TAAR1 ag 20 and TAAR1 antag 8.
COc1ccc(N(S(=O)(=O)c2ccccc2)S(=O)(=O)c2ccccc2)c(N)c1 was read as CRFBP-R2 agonist 1, CRFR2-BP antag 7, ANO1 activ inactive, ANO1 block inactive, TAAR1 ag 13 and TAAR1 antag 51*.
For Cn1c(=O)c2c3c(sc2n2cnnc12)CCC3 the results were CRFBP-R2 agonist 0, CRFR2-BP antag -20, ANO1 activ inactive, ANO1 block 25*, TAAR1 ag -3 and TAAR1 antag -5.
CC(C)(C)c1ccc(OCc2ccc(C(=O)N/N=C/c3ccc(O)c(O)c3)cc2)cc1 was read as CRFBP-R2 agonist -1, CRFR2-BP antag 12, ANO1 activ inactive, ANO1 block inactive, TAAR1 ag 16 and TAAR1 antag 53*.
`Cc1cnc(NC(=O)c2cc(S(=O)(=O)N(C)C)ccc2N2CCCC2)s1` gave CRFBP-R2 agonist 5, CRFR2-BP antag -19, TAAR1 ag 1 and TAAR1 antag -23.
`COc1ccc(N(C)S(=O)(=O)c2cccc(C(=O)OCC(=O)N(C)c3ccccc3)c2)cc1` gave CRFBP-R2 agonist 4, CRFR2-BP antag -9, ANO1 activ inactive, TAAR1 ag 16 and TAAR1 antag 56*.
Screening Cc1ccccc1OCC(=O)Nc1ccccc1NC(=O)c1ccco1 returned CRFBP-R2 agonist 0, CRFR2-BP antag -5, ANO1 activ inactive, ANO1 block inactive, TAAR1 ag -2 and TAAR1 antag -2.
Screening CCOC(=O)C1=C(C(=O)OCC)N(CC2CCCCC2)CCC1=O returned CRFBP-R2 agonist -3, CRFR2-BP antag -19, TAAR1 ag 3 and TAAR1 antag -10.
For C/C(=N/NC(=O)c1ccco1)c1ccc(NC(=O)c2ccc(F)cc2)cc1 the results were CRFBP-R2 agonist -1, CRFR2-BP antag -6, ANO1 activ inactive, ANO1 block inactive, TAAR1 ag 6 and TAAR1 antag -7.
For Cc1c(Cl)cccc1NC(=O)CNC(=O)Cc1c[nH]c2ccccc12 the results were CRFBP-R2 agonist 0, CRFR2-BP antag 5, ANO1 activ inactive, TAAR1 ag 3 and TAAR1 antag 5.
Screening O=C(Nc1ccc(N2CCN(c3ccc(C(F)(F)F)cn3)CC2)nc1)c1cccs1 returned CRFBP-R2 agonist -1, CRFR2-BP antag 5, ANO1 activ inactive, ANO1 block inactive, TAAR1 ag 3 and TAAR1 antag -23.
